Results taken from ChEMBL document CHEMBL3817763, “Exploration of GGTase-I substrate requirements. Part 2: Synthesis and biochemical analysis of novel saturated geranylgeranyl diphosphate analogs” (Bioorg Med Chem Lett, 2016).
Active and inactive are the calls of the source. The rule behind the calls is not given here.

Tests used:
[1] = target: T1, Geranylgeranyl transferase type I (Homo sapiens) (UniProt P49354+P53609); test: Ratio of Kcat to Km for recombinant GGTase1 (unknown origin) using dansyl-GCVLL as co-substrate assessed as protein prenylation by spectrofluorometric method relative to GGPP
[2] = target: T1, Geranylgeranyl transferase type I (Homo sapiens); test: Activity at recombinant GGTase1 (unknown origin) using dansyl-GCVLL as co-substrate assessed as protein prenylation at 5 uM incubated for 1.5 hrs by spectrofluorometric method
In short: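 Preliminary single-point screen: analog diphosphate 5 µM with 5 µM dansyl-GCVLL and 50 nM GGTase-I; continuous fluorescence read at 1.5 h. Result is given as relative fluorescence increase, normalized to GGPP (1.5 h) set to 1.0. Mean ± SD, n = 3.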

[3] = target: T2, Protein farnesyltransferase (Homo sapiens) (UniProt P49354+P49356); test: Activity at recombinant FTase (unknown origin) using dansyl-GCVLS as co-substrate assessed as protein prenylation at 5 uM incubated for 1.5 hrs by spectrofluorometric method; format: protein-complex assay
In short: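 Preliminary single-point screen: analog diphosphate 5 µM with 5 µM dansyl-GCVLS and 50 nM FTase; continuous fluorescence read at 1.5 h. Result is given as relative fluorescence increase, normalized to FPP (5 µM, 1.5 h) set to 1.0. Mean ± SD, n = 3.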

[4] = target: T2, Protein farnesyltransferase (Homo sapiens); test: Ratio of Kcat to Km for recombinant FTase (unknown origin) using dansyl-GCVLS as co-substrate assessed as protein prenylation by spectrofluorometric method relative to FPP; format: protein-complex assay
[5] = system: CC(C)=CCCCCCCCCC/C(C)=C/COP(=O)(O)OP(=O)(O)O; test: (§1) Ratio of Kcat to Km for recombinant GGTase1 (unknown origin) using dansyl-GCVLL as co-substrate assessed as protein prenylation by spectrofluorometric method; settings: Homo sapiens
[6] = system: CCCCCCC/C(C)=C/CC/C(C)=C/COP(=O)(O)OP(=O)(O)O; test: as §1; settings: Homo sapiens
[7] = system: CC(C)=CCC/C(C)=C/CC/C(C)=C/CC/C(C)=C/COP(=O)(O)OP(=O)(O)O; test: as §1; settings: Homo sapiens
[8] = system: CCCCCCCCCCCC/C(C)=C/COP(=O)(O)OP(=O)(O)O; test: as §1; settings: Homo sapiens
[9] = system: CCCCCCCCC/C(C)=C/CC/C(C)=C/COP(=O)(O)OP(=O)(O)O; test: as §1; settings: Homo sapiens
[10] = system: C/C(=C\COP(=O)(O)OP(=O)(O)O)CC/C=C(\C)CCCC(C)CCCC(C)C; test: as §1; settings: Homo sapiens
[11] = system: CCCCCCCCCCC/C(C)=C/COP(=O)(O)OP(=O)(O)O; test: as §1; settings: Homo sapiens
[12] = system: C/C(=C\CC/C(C)=C/COP(=O)(O)OP(=O)(O)O)CC/C=C(\C)CCCC(C)C; test: as §1; settings: Homo sapiens
[13] = system: CCCCCCCC/C(C)=C/CC/C(C)=C/COP(=O)(O)OP(=O)(O)O; test: as §1; settings: Homo sapiens
[14] = system: CC(C)=CCCCCCCCCCC/C(C)=C/COP(=O)(O)OP(=O)(O)O; test: as §1; settings: Homo sapiens
[15] = system: CCCCCCCCCCCCC/C(C)=C/COP(=O)(O)OP(=O)(O)O; test: as §1; settings: Homo sapiens
[16] = species on record: Homo sapiens; test: Ratio of Kcat/Km for recombinant FTase (unknown origin) to Kcat/Km for recombinant GGTase1 (unknown origin)
[17] = system: CC(C)=CCCCCCCCCC/C(C)=C/COP(=O)(O)OP(=O)(O)O; test: (§2) Ratio of Kcat to Km for recombinant FTase (unknown origin) using dansyl-GCVLS as co-substrate assessed as protein prenylation by spectrofluorometric method; format: protein-complex assay; settings: Homo sapiens
[18] = system: CCCCCCC/C(C)=C/CC/C(C)=C/COP(=O)(O)OP(=O)(O)O; test: as §2; format: protein-complex assay; settings: Homo sapiens
[19] = system: CCCCCC/C(C)=C/CC/C(C)=C/COP(=O)(O)OP(=O)(O)O; test: as §2; format: protein-complex assay; settings: Homo sapiens
[20] = system: CC(C)=CCC/C(C)=C/CC/C(C)=C/COP(=O)(O)OP(=O)(O)O; test: as §2; format: protein-complex assay; settings: Homo sapiens
[21] = system: CCCCCCCCCCCC/C(C)=C/COP(=O)(O)OP(=O)(O)O; test: as §2; format: protein-complex assay; settings: Homo sapiens
[22] = system: CCCCCCCCC/C(C)=C/CC/C(C)=C/COP(=O)(O)OP(=O)(O)O; test: as §2; format: protein-complex assay; settings: Homo sapiens
[23] = system: C/C(=C\COP(=O)(O)OP(=O)(O)O)CC/C=C(\C)CCCC(C)CCCC(C)C; test: as §2; format: protein-complex assay; settings: Homo sapiens
[24] = system: CCCCCCCCCCC/C(C)=C/COP(=O)(O)OP(=O)(O)O; test: as §2; format: protein-complex assay; settings: Homo sapiens
[25] = system: CCCCCCCC/C(C)=C/CC/C(C)=C/COP(=O)(O)OP(=O)(O)O; test: as §2; format: protein-complex assay; settings: Homo sapiens
[26] = system: CC(C)=CCCCCCCCCCC/C(C)=C/COP(=O)(O)OP(=O)(O)O; test: as §2; format: protein-complex assay; settings: Homo sapiens
[27] = system: CCCCCCCCCCCCC/C(C)=C/COP(=O)(O)OP(=O)(O)O; test: as §2; format: protein-complex assay; settings: Homo sapiens

| Molecule | Ratio [1] | Activity [2] | Activity [3] | Ratio [4] | Ratio [16] | also measured |
| --- | --- | --- | --- | --- | --- | --- |
| C/C(=C\COP(=O)(O)OP(=O)(O)O)CC/C=C(\C)CCCC(C)CCCC(C)C (stereo not drawn) | 0.03 | Active | Active | 0.05 |  |  |
| CC(C)=CCCCCCCCCCC/C(C)=C/COP(=O)(O)OP(=O)(O)O | 0.5 | Active | Active | 0.15 |  |  |
| Geranylgeranyl transferase type I (Homo sapiens) (from UniProt P49354+P53609) |  |  |  |  |  | kcat/Km [5]: 9 ×10² /M/s; kcat/Km [6]: 3.2 ×10⁴ /M/s; kcat/Km [7]: 3.78 ×10⁴ /M/s; kcat/Km [8]: 8.9 ×10² /M/s; kcat/Km [9]: 3.6 ×10⁴ /M/s; kcat/Km [10]: 1.2 ×10³ /M/s; kcat/Km [11]: 3.2 ×10³ /M/s; kcat/Km [12]: 6.3 ×10³ /M/s; kcat/Km [13]: 2.2 ×10⁴ /M/s; kcat/Km [14]: 1.9 ×10⁴ /M/s; kcat/Km [15]: 6.2 ×10³ /M/s |
| CCCCCCC/C(C)=C/CC/C(C)=C/COP(=O)(O)OP(=O)(O)O | 0.85 | Active | Active | 0.15 | 0.22 |  |
| Protein farnesyltransferase (Homo sapiens) (from UniProt P49354+P49356) |  |  |  |  |  | kcat/Km [17]: 6.8 ×10³ /M/s; kcat/Km [18]: 7.1 ×10³ /M/s; kcat/Km [19]: 1.6 ×10⁴ /M/s; kcat/Km [20]: 4.6 ×10⁴ /M/s; kcat/Km [21]: 1.1 ×10⁴ /M/s; kcat/Km [22]: 3.3 ×10⁴ /M/s; kcat/Km [23]: 3.5 ×10³ /M/s; kcat/Km [24]: 8.3 ×10³ /M/s; kcat/Km [25]: 9.7 ×10³ /M/s; kcat/Km [26]: 7.1 ×10³ /M/s; kcat/Km [27]: 4.1 ×10³ /M/s |
| CCCCCCCCCCCCC/C(C)=C/COP(=O)(O)OP(=O)(O)O | 0.16 | Active | Active | 0.09 |  |  |
| C/C(=C\CC/C(C)=C/COP(=O)(O)OP(=O)(O)O)CC/C=C(\C)CCCC(C)C | 0.17 | Active | Active |  |  |  |
| CCCCCCCCCCC/C(C)=C/COP(=O)(O)OP(=O)(O)O | 0.08 | Active | Active | 0.18 | 2 |  |
| CCCCCCCC/C(C)=C/CC/C(C)=C/COP(=O)(O)OP(=O)(O)O | 0.58 | Active | Active | 0.21 | 0.44 |  |
| CCCCCCCCCCCC/C(C)=C/COP(=O)(O)OP(=O)(O)O | 0.02 | Active | Active | 0.24 | 12 |  |
| CCCCCCCCC/C(C)=C/CC/C(C)=C/COP(=O)(O)OP(=O)(O)O | 0.95 | Active | Active | 0.72 |  |  |
| CCCCCC/C(C)=C/CC/C(C)=C/COP(=O)(O)OP(=O)(O)O |  | Active | Active | 0.35 |  |  |
| CC(C)=CCCCCCCCCC/C(C)=C/COP(=O)(O)OP(=O)(O)O | 0.02 | Active | Active | 0.15 |  |  |
